Screens (PubChem)
ADAM10 inh – human ADAM10 inhibitors, primary screen, biochemical, QFRET, HTS. actives 0.62% (n = 370,000). AID 720582, 2013. Disintegrin and metalloproteinase domain-containing protein 10 (Homo sapiens), O14672. inhibition, % at 7 µM. recombinant ADAM10, EDANS/DABCYL FRET peptide cleavage, 3 h;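 active = inhibition above a per-campaign cutoff equal to the mean of compounds falling between control-based bounds plus 3 SD, cut at about 20% in these data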;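 also: 0% = DMSO wells while the 100% control is not disclosed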
ADAM17 inh – ADAM17 inhibitors, primary screen, biochemical, QFRET; recombinant ADAM17, EDANS/DABCYL FRET peptide cleavage; Disintegrin and metalloproteinase domain-containing protein 17 (Homo sapiens), P78536; actives 0.83% (n = 370,000); inhibition, % at 6.95 µM;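 active = inhibition above the mean of compounds lying between control limits plus 3 SD, set per campaign, cut at about 8.5% in these data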;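 also: 0% = DMSO-only wells as the low control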
Target sequence (P78536 215-824 limits assumed): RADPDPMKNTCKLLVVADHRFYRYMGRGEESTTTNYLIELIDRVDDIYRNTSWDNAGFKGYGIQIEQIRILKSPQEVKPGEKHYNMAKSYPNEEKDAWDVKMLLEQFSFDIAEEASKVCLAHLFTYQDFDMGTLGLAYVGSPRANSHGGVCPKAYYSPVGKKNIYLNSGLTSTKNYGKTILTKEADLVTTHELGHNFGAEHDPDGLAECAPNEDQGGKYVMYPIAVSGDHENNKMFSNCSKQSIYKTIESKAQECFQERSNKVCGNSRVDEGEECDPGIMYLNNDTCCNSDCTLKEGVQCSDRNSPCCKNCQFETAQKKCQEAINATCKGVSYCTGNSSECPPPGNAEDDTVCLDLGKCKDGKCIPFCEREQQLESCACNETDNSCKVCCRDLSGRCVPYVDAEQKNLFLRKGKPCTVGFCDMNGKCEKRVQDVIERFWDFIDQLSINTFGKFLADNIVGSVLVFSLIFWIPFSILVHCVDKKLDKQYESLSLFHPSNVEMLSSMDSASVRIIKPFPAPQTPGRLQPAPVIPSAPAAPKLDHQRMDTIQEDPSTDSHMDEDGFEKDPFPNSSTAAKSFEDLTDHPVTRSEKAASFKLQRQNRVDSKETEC
GRIN3A LBD mod – binders of NR3A ligand-binding domain, primary screen, biophysical, differential scanning fluorimetry, uHTS. NR3A LBD differential scanning fluorimetry, Tm shift; 0% = protein alone, 100% = glycine-bound protein. Tm shift relative to glycine control, % at 25 µM. actives 2.5% (n = 340,000);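 active = melting temperature shift of at least 10% of the positive control shift, at one fixed dose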
MT1-MMP act inh – blockers of MT1-MMP proenzyme processing, primary screen, HT1080 RFP-PRO-GFP cells, GFP/RFP fluorescence | GFP/RFP ratio fluorescence, overnight; percent of plate control window, DMSO zero | GFP/RFP ratio change, % at 20 µM | actives 0.061% (n = 360,000) | AID 651647, 2012;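 active = GFP/RFP ratio change of at least 30% with cell ATP level not reduced by more than half and red fluorescence within 50% of control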
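Test system: HT1080 cells expressing an RFP-PRO-GFP fluorescent reporter construct / Compound dosing: single-point 20 µM compound, 1% DMSO / Schedule: cells overnight before dosing, compound overnight, 37 °C, 5% CO2 / Evaluation: GFP/RFP fluorescence ratio / Control set: DMSO and RFP-L50D-GFP cell wells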
SKN-1 block – suppressors of acrylamide-induced Pgst-4::GFP reporter in worms, primary screen, SKN-1 inhibitor project, whole organism, uHTS, GFP/RFP fluorescence ratio, strain VP596 | actives 0.49% (n = 360,000) | inhibition, % at 21.8 µM | C. elegans VP596 Pgst-4::GFP/RFP ratio, 24 h;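 active = interference check ratio from 0.5 to 1.5 plus GFP to RFP signal ratio inhibition reaching or exceeding a fixed threshold, cut at about 30% in these data, passing the limit was not always enough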
MPTP inh – mitochondrial permeability transition pore inhibitors, primary screen, biochemical, isolated mouse mitochondria, absorbance. Ca2+ swelling absorbance, 30 min. inhibition, % at 10 µM. actives 1.4% (n = 360,000);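 active = inhibition of 50% or more, scaled per plate between neutral and stimulator controls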;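 also: 0% = DMSO wells given calcium and 100% = 1 mM EGTA wells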
ADAM10 ctr – ADAM10 inhibitors, counter-screen for ADAM17 exosite inhibitor project, biochemical, FRET, human ADAM10 | shares compounds with ADAM17 inh | recombinant ADAM10, EDANS/DABCYL FRET peptide cleavage, 3 h | inhibition, % at 6.95 µM | actives 47% (n = 2,900) | AID 743256, 2014;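 active = mean inhibition over the triplicate runs exceeds the activity threshold set in the earlier primary screen, cut at about 20% in these data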;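 also: 0% = DMSO wells and 100% = marimastat wells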
ADAM17 confirm – ADAM17 inhibitors, hit retest, confirmation, biochemical, QFRET peptide cleavage; shares compounds with ADAM17 inh; recombinant ADAM17, EDANS/DABCYL QFRET peptide cleavage; inhibition, % at 6.95 µM; actives 65% (n = 2,900);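 active = mean inhibition across replicates above the hit cutoff set in the primary screen, cut at about 8.5% in these data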;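 also: 0% = DMSO wells and 100% = marimastat wells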
The depositor's hits bear a star; / = no result given. Sampled rows, rich in hits. Any-hit rate of the full collection: about 4.7%.

SMILES	ADAM10 inh	ADAM17 inh	GRIN3A LBD mod	MT1-MMP act inh	SKN-1 block	MPTP inh	ADAM10 ctr	ADAM17 confirm
Cc1cc(=O)[nH]c(SCC(=O)Nc2nc(-c3ccccc3)cs2)n1	6	-2	-4	1	3	2	/	/
Cc1cc(Cl)n2ncc(-c3ccccc3)c2n1	9	-6	0	5	23	3	/	/
O=C(NCc1ccncc1)c1cccc(S(=O)(=O)NCc2ccccc2)c1	2	4	1	-1	-8	-1	/	/
O=C(NC1CCC(O)CC1)c1ccc2c(c1)S(=O)(=O)N=C1CCCCCN12 (configuration not stated)	-10	-2	1	-1	4	-3	/	/
O=C(Cc1c(F)cccc1Cl)NCC1CCCO1 (configuration not stated)	8	0	0	3	8	1	/	/
CCN(c1ccc(NC(=O)COC(=O)C2CCN(c3ccc(C(F)(F)F)cn3)CC2)cc1)C(C)C	11	8.9*	-3	5	-6	1	37*	18*
O=S1(=O)CCOC[C@H](Cc2ccccc2)N1Cc1cccc(C(F)(F)F)c1	0	11*	-8	2	5	0	10	5
COc1ccc(S(=O)(=O)NN(C)c2ncc(C(F)(F)F)cc2Cl)cc1	-8	9.4*	0	-4	6	1	7	6
COc1cc(/C=C(\C#N)c2ccccn2)ccc1OCc1ccccc1	0	9.4*	-7	-2	6	-1	9	16*
CC1=C(C(=O)OCc2ccccc2)C(/C=C/c2ccccc2)NC(=S)N1 (configuration not stated)	18	12*	7	-7	16	2	30*	15*
O=C(CCC(=O)N1CCOc2ccccc21)N1CCN(c2ccccc2)CC1	-7	-4	-2	3	-5	0	/	/
CCOC(=O)CCC(=O)NCc1ccc2c(c1)cc(C)n2C	-37	-17	-1	22	67	2	/	/
Cc1cc(OC(C)C)nc(NCc2ccccc2)n1	2	-2	7	5	10	-3	/	/
CC(C)OC(=O)c1cc2ccccc2[nH]1	0	-2	-1	11	-1	1	/	/
CCOC(=O)c1c(C)[nH]c(N=Nc2cccc(C)c2)c1C	14	9.7*	0	-4	12	5	24*	14*
Cc1cc(/C=C2\C(=O)NN(c3ccccc3)C2=O)c(C)n1-c1ccccc1O	-6	-10	-7	-1	-1	4	/	/
CCOC(=O)C1CCCN(S(=O)(=O)c2ccc3c(c2)N(C(C)=O)CCO3)C1 (configuration not stated)	-1	-1	3	0	12	-1	/	/
COc1ccc(C2=NN(C(=O)CSC3=NN4CCCC(=O)N=C4S3)C(c3cccc(OC)c3OC)C2)cc1 (configuration not stated)	13	10*	7	0	1	-2	-3	0
O=C(Nc1ccc(SC(F)F)cc1)C12CCC(CC1)C2	-10	3	0	2	2	9	/	/
COc1ccccc1N(Cc1ccccc1)S(=O)(=O)c1cccc(C(=O)O)c1	3	-4	2	10	8	-4	/	/
CC(C)COc1ccc(CSCCNC(=S)Nc2ccccc2)cc1	17	9.1*	5	-5	8	6	29*	13*
COc1ccc(-c2csc(NC(=O)COc3ccc(N(C)S(=O)(=O)c4ccc(C)cc4)cc3)n2)cc1	11	9.9*	2	-1	14	4	12	9
CC1=C(C(=O)OCCNC(=O)c2ccccc2O)C(c2ccccc2[N+](=O)[O-])C(C(=O)OCC2CCCO2)=C(C)N1 (configuration not stated)	15	13*	1	-20	-2	3	16	7
O=C(Nc1ccccc1)c1cc(C2CCCCN2S(=O)(=O)c2ccccc2)on1 (configuration not stated)	15	12*	/	-5	11	0	13	8
Cc1noc(C)c1NC(=O)Nc1ccc2c(c1)C(=O)N([C@H](C)CO)C[C@H](C)[C@H](CN(C)C(=O)NC1CCCCC1)OCCCC[C@@H](C)O2	4	9.8*	/	-2	-5	0	27*	7
Cc1ccc(N2CCN(C(=O)C3CCC(=O)N(Cc4ccc(Cl)cc4)C3)CC2)c(C)c1 (configuration not stated)	2	8.8*	2	7	7	1	9	5
COc1cccc(CN2C(=O)[C@@H]3Cc4c([nH]c5ccccc45)C(C)(C)N3C2=O)c1	15	8.7*	-3	3	0	1	19	14*
CCO[C@@H]1OC(C(=O)N2CCN(Cc3ccccc3)CC2)=C[C@H](c2ccc(Br)cc2)[C@H]1CCCO	19	10*	0	0	-18	-1	4	7
CCC(C)NC(=O)C1CCN(C(=O)N(C)C)CC1 (configuration not stated)	-18	-2	1	4	0	2	/	/
Cc1ccc(CN2C(=O)[C@@H]3Cc4c([nH]c5ccccc45)C(C)(C)N3C2=O)cc1	12	4	1	5	-7	2	/	/
